Converted amounts (≈) assume the structure as drawn.
Columns and labels:
[1] = system: Human immunodeficiency virus 1; assay: Antiviral activity against wild type HIV1 NL4-3 in human TZM-b1 cells after 48 hrs by luciferase reporter gene assay; assay type: functional, organism-based; conditions: Human immunodeficiency virus 1, NL4-3, TZM-b1, 48 h
In short: (§1)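 Single-round infection of TZM-bl cells with 200 TCID50 virus mixed with test sample at eight 4-fold serial dilutions. Incubated 48 h, then luciferase reagent was added and luminescence read. IC50 is the concentration giving 50% reduction in RLU versus virus-control wells, after subtracting background RLU.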

[2] = system: Human immunodeficiency virus 1; assay: Antiviral activity against HIV1 RTMDR1 in human TZM-b1 cells after 48 hrs by luciferase reporter gene assay; assay type: functional, organism-based; conditions: Human immunodeficiency virus 1, RTMDR1, TZM-b1, 48 h; in short: as §1
[3] = Therapeutic index, ratio of IC50 for human TZM-b1 cells to EC50 for HIV1 NL4-3; assay type: cell-based; conditions: read-out: TI
In short: (§2)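 Cytotoxicity was measured with the CytoTox-Glo kit following the manufacturer's instructions. Antiviral EC50 came from the single-round TZM-bl luciferase assay: 200 TCID50 virus, eight 4-fold sample dilutions, 48 h, and 50% RLU reduction versus virus control after background subtraction.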

[4] = Cytotoxicity against human TZM-b1 cells; assay type: cell-based
In short: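 Cytotoxicity in TZM-bl cells read with the CytoTox-Glo luminescent assay, run according to the kit instructions.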

[5] = Therapeutic index, ratio of IC50 for human TZM-b1 cells to EC50 for HIV1 RTMDR1; assay type: cell-based; conditions: read-out: TI; in short: as §2
[6] = Solubility of the compound in water after 1 hr; assay type: physicochemical
In short: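 Excess solid compound was added to HPLC-grade water and sonicated in an ultrasonic bath at room temperature for 1 h. Undissolved solid was removed with a PTFE syringe filter. Dissolved concentration was quantified by HPLC on a C18 column (2.1 mm × 100 mm) at a flow rate of 200 μL/min.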

[7] = system: Human immunodeficiency virus 1; assay: Antiviral activity against HIV1 3B infected in human H9 cells; assay type: functional, organism-based; conditions: Human immunodeficiency virus 1, 3B
[8] = Therapeutic index, ratio of CC50 for human H9 cells to EC50 for HIV1 3B; assay type: cell-based; conditions: read-out: TI

| SMILES | EC50 [1] | EC50 [2] | selectivity ratio [3] | IC50 [4] | selectivity ratio [5] | solubility ([6]; HPLC grade water, 1 h) | EC50 [7] | selectivity ratio [8] | solubility at 1 h ([6]; water) |
| --- | --- | --- | --- | --- | --- | --- | --- | --- | --- |
| Cc1cc(=O)c2ccc3c(c2o1)[C@@H](OC(=O)[C@@]12CC[C@@](C)(C(=O)O1)C2(C)C)[C@@H](OC(=O)[C@@]12CC[C@@](C)(C(=O)O1)C2(C)C)C(C)(C)O3 | 100 nM | 190 nM | 110 | 11000 nM | 58 |  |  |  |  |
| CC1(C)Oc2ccc3c(=O)cc(CNCc4ccncc4)oc3c2[C@@H](OC(=O)[C@@]23CC[C@@](C)(C(=O)O2)C3(C)C)[C@H]1OC(=O)[C@@]12CC[C@@](C)(C(=O)O1)C2(C)C | 21000 nM |  | > 1.3 | > 27000 nM | > 1.3 |  |  |  |  |
| CCc1oc2c3c(ccc2c(=O)c1N)OC(C)(C)[C@H](OC(=O)[C@@]12CC[C@@](C)(C(=O)O1)C2(C)C)[C@@H]3OC(=O)[C@@]12CC[C@@](C)(C(=O)O1)C2(C)C | 120 nM | 310 nM | 190 | 23000 nM | 74 | 10.3 µg/mL (≈ 15.5 µM) |  |  |  |
| CCc1cc(=O)c2c(C)cc3c(c2o1)[C@@H](OC(=O)[C@@]12CC[C@@](C)(C(=O)O1)C2(C)C)[C@@H](OC(=O)[C@@]12CC[C@@](C)(C(=O)O1)C2(C)C)C(C)(C)O3 | 100 nM | 54 nM | 110 | 11000 nM | 200 |  |  |  |  |
| Cc1oc2c3c(ccc2c(=O)c1I)OC(C)(C)[C@H](OC(=O)[C@@]12CC[C@@](C)(C(=O)O1)C2(C)C)[C@@H]3OC(=O)[C@@]12CC[C@@](C)(C(=O)O1)C2(C)C | 730 nM | 1600 nM | 18 | 13000 nM | 8 |  |  |  |  |
| Cc1c(C#N)oc2c3c(ccc2c1=O)OC(C)(C)[C@H](OC(=O)[C@@]12CC[C@@](C)(C(=O)O1)C2(C)C)[C@@H]3OC(=O)[C@@]12CC[C@@](C)(C(=O)O1)C2(C)C | 140 nM | 1900 nM | 290 | 40000 nM | 21 |  |  |  |  |
| CCc1oc2c3c(ccc2c(=O)c1C#N)OC(C)(C)[C@H](OC(=O)[C@@]12CC[C@@](C)(C(=O)O1)C2(C)C)[C@@H]3OC(=O)[C@@]12CC[C@@](C)(C(=O)O1)C2(C)C | 550 nM | 790 nM | > 54 | > 30000 nM | > 37 |  |  |  |  |
| CCc1oc2c3c(ccc2c(=O)c1NC)OC(C)(C)[C@H](OC(=O)[C@@]12CC[C@@](C)(C(=O)O1)C2(C)C)[C@@H]3OC(=O)[C@@]12CC[C@@](C)(C(=O)O1)C2(C)C | 440 nM | 1100 nM | 73 | 32000 nM | 29 |  |  |  |  |
| CC1(C)Oc2ccc3c(=O)cc(CN4CCOCC4)oc3c2[C@@H](OC(=O)[C@@]23CC[C@@](C)(C(=O)O2)C3(C)C)[C@H]1OC(=O)[C@@]12CC[C@@](C)(C(=O)O1)C2(C)C |  |  | > 14 | > 28000 nM | > 6.3 |  |  |  |  |
| Cc1oc2c3c(ccc2c(=O)c1Br)OC(C)(C)[C@H](OC(=O)[C@@]12CC[C@@](C)(C(=O)O1)C2(C)C)[C@@H]3OC(=O)[C@@]12CC[C@@](C)(C(=O)O1)C2(C)C | 550 nM | 570 nM | 14 | 7700 nM | 14 |  |  |  |  |
| CC1(C)Oc2ccc3ccc(=O)oc3c2[C@@H](OC(=O)C23CCC(C)(C(=O)O2)C3(C)C)[C@H]1OC(=O)C12CCC(C)(C(=O)O1)C2(C)C (stereo partly specified) |  |  |  |  |  |  | 49 nM | 328 |  |
| Cc1oc2c3c(cc(C)c2c(=O)c1Br)OC(C)(C)[C@H](OC(=O)[C@@]12CC[C@@](C)(C(=O)O1)C2(C)C)[C@@H]3OC(=O)[C@@]12CC[C@@](C)(C(=O)O1)C2(C)C | 590 nM | 910 nM | > 24 | > 14000 nM | > 15 |  |  |  |  |
| Cc1oc2c3c(c(Br)c(C)c2c(=O)c1Br)OC(C)(C)[C@H](OC(=O)[C@@]12CC[C@@](C)(C(=O)O1)C2(C)C)[C@@H]3OC(=O)[C@@]12CC[C@@](C)(C(=O)O1)C2(C)C | 10000 nM | > 12000 nM | > 1.2 | > 12000 nM |  |  |  |  |  |
| Cc1cc(=O)c2c(C)cc3c(c2o1)[C@@H](OC(=O)[C@@]12CC[C@@](C)(C(=O)O1)C2(C)C)[C@@H](OC(=O)[C@@]12CC[C@@](C)(C(=O)O1)C2(C)C)C(C)(C)O3 | 36 nM | 49 nM | 420 | 15000 nM | 310 |  |  |  | 5.2 µg/mL (≈ 7.99 µM) |
| CN(C)CCCN1CCN(Cc2cc(=O)c3ccc4c(c3o2)[C@@H](OC(=O)[C@@]23CC[C@@](C)(C(=O)O2)C3(C)C)[C@@H](OC(=O)[C@@]23CC[C@@](C)(C(=O)O2)C3(C)C)C(C)(C)O4)CC1 |  |  |  | 17000 nM |  |  |  |  |  |
| CC1(C)Oc2ccc3c(=O)cc(CC#N)oc3c2[C@@H](OC(=O)[C@@]23CC[C@@](C)(C(=O)O2)C3(C)C)[C@H]1OC(=O)[C@@]12CC[C@@](C)(C(=O)O1)C2(C)C | 1800 nM | 1400 nM | 9.4 | 17000 nM | 12 |  |  |  |  |
| CNCc1cc(=O)c2ccc3c(c2o1)[C@@H](OC(=O)[C@@]12CC[C@@](C)(C(=O)O1)C2(C)C)[C@@H](OC(=O)[C@@]12CC[C@@](C)(C(=O)O1)C2(C)C)C(C)(C)O3 | 290 nM | 690 nM | > 100 | > 30000 nM | > 43 |  |  |  |  |
| CCc1oc2c3c(ccc2c(=O)c1Br)OC(C)(C)[C@H](OC(=O)[C@@]12CC[C@@](C)(C(=O)O1)C2(C)C)[C@@H]3OC(=O)[C@@]12CC[C@@](C)(C(=O)O1)C2(C)C | 1100 nM | 990 nM | > 24 | > 27000 nM | > 28 |  |  |  |  |
| CC1(C)Oc2ccc3c(=O)cc(CBr)oc3c2[C@@H](OC(=O)[C@@]23CC[C@@](C)(C(=O)O2)C3(C)C)[C@H]1OC(=O)[C@@]12CC[C@@](C)(C(=O)O1)C2(C)C | 550 nM | 560 nM | 3 | 1700 nM | 3 |  |  |  |  |
| CCc1cc(=O)c2c(CC)cc3c(c2o1)[C@@H](OC(=O)[C@@]12CC[C@@](C)(C(=O)O1)C2(C)C)[C@@H](OC(=O)[C@@]12CC[C@@](C)(C(=O)O1)C2(C)C)C(C)(C)O3 | 250 nM | 340 nM | > 120 | > 30000 nM |  |  |  |  |  |
| Cc1cc(=O)c2c(CBr)cc3c(c2o1)[C@@H](OC(=O)[C@@]12CC[C@@](C)(C(=O)O1)C2(C)C)[C@@H](OC(=O)[C@@]12CC[C@@](C)(C(=O)O1)C2(C)C)C(C)(C)O3 | 810 nM | 1200 nM | 11 | 8900 nM | 7.4 |  |  |  |  |
| CC(Br)(Br)c1cc(=O)c2ccc3c(c2o1)[C@@H](OC(=O)[C@@]12CC[C@@](C)(C(=O)O1)C2(C)C)[C@@H](OC(=O)[C@@]12CC[C@@](C)(C(=O)O1)C2(C)C)C(C)(C)O3 | 1000 nM | 450 nM | 1.8 | 1800 nM | 4 |  |  |  |  |
| Cc1oc2c3c(ccc2c(=O)c1N)OC(C)(C)[C@H](OC(=O)[C@@]12CC[C@@](C)(C(=O)O1)C2(C)C)[C@@H]3OC(=O)[C@@]12CC[C@@](C)(C(=O)O1)C2(C)C | 250 nM | 470 nM | 130 | 32000 nM | 68 |  |  |  |  |
| CC(Br)c1cc(=O)c2ccc3c(c2o1)[C@@H](OC(=O)[C@@]12CC[C@@](C)(C(=O)O1)C2(C)C)[C@@H](OC(=O)[C@@]12CC[C@@](C)(C(=O)O1)C2(C)C)C(C)(C)O3 (stereo partly specified) |  |  |  | 3500 nM |  |  |  |  |  |
| CNc1c(C)oc2c3c(ccc2c1=O)OC(C)(C)[C@H](OC(=O)[C@@]12CC[C@@](C)(C(=O)O1)C2(C)C)[C@@H]3OC(=O)[C@@]12CC[C@@](C)(C(=O)O1)C2(C)C | 300 nM | 450 nM | > 200 | > 60000 nM | > 130 |  |  |  |  |

Reference: ChEMBL document CHEMBL1221394, “Anti-AIDS agents 79. Design, synthesis, molecular modeling and structure-activity relationships of novel dicamphanoyl-2',2'-dimethyldihydropyranochromone (DCP) analogs as potent anti-HIV agents” (Bioorg Med Chem, 2010)
